Laboratory results: article PMC2911241 (Letters in drug design & discovery, 2010)
Read-outs that look alike come from different tables or passages of the source.

Assays:
[1] = system: human chronic myelogenous K562 leukemia cells; test: Cell proliferation analysis, K562 cells; type: cell-based; conditions: Homo sapiens
Summary of the method: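 K562 cells grown in RPMI 1640 with 10% FCS, 2 mM L-glutamine, […] and penicillin/streptomycin at 37°C, 5% CO2. DMSO stocks (1 mg/mL) diluted in medium. Cells (1×10^4/well) exposed to increasing concentrations for 24 h at 37°C, then counted electronically. IC50 is 50% growth inhibition vs untreated controls. Duplicate cultures per concentration, repeated experiments, mean ± SE.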

[2] = system: tubulin; test: Inhibition of [3H]colchicine binding to tubulin; conditions: tubulin, colchicine and tested compound at 1, 5 and 1 μM
Summary of the method: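 Purified tubulin incubated with [3H]colchicine and test compound for 10 min at 37 °C. Read-out is percent inhibition of radiolabelled colchicine binding. Combretastatin A-4 served as reference at 1 μM.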

[3] = system: K562 cells; test: Cell cycle analysis by flow cytometry; type: cell-based, human; conditions: for Cell cycle percentage G0/G1 / Cell cycle percentage G2/M / Cell cycle percentage S: K562 cells treated at the IC50, calculated using living cells, mean ± SE; for Effect on cell cycle distribution (in words): K562 cells, each compound at the IC50 value
Summary of the method: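 K562 cells grown in RPMI 1640 with 10% FCS, 2 mM L-glutamine, penicillin (100 U/ml) and streptomycin (100 μg/ml) at 37 °C under 5% CO2, then exposed to test compound. Cells washed once in ice-cold PBS and resuspended at 1×10^6/mL in hypotonic propidium iodide (50 μg/mL, 0.1% sodium citrate, 0.03% NP-40) for 30 min. Single-parameter flow cytometry DNA histograms; phase percentages from living cells; hypodiploid peak scored as apoptotic.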

[4] = K562, 24 h, read-out: IC50 K562
[5] = K562, read-out: IC50 (nM) in Table 3

Row | IC50 [1, 4] [nM] | IC50 [1, 5] [nM] | Colchicine binding % ±SD (inhibition of [3H]colchicine binding) [2] [%] | SMILES | Cell cycle percentage G0/G1 [3] [%] | Cell cycle percentage G2/M [3] [%] | Cell cycle percentage S [3] [%] | Effect on cell cycle distribution (in words) [3]
1 | 27 ± 10 | 85 | 51±7 | COc1ccc2c(NC(C)=O)c(C(=O)c3cc(OC)c(OC)c(OC)c3)oc2c1 [Compound 3i, N-[6-Methoxy-2-(3,4,5-trimethoxybenzoyl)-1-benzofuran-3-yl]acetamide] | 27±5 | 37±6 | 36±8 | 
2 | 30 ± 20 | 400 | 47±5 | COc1ccc2c(NC(=O)CCl)c(C(=O)c3cc(OC)c(OC)c(OC)c3)oc2c1 [Compound 3j, 2-Chloro-N-[6-methoxy-2-(3,4,5-trimethoxybenzoyl)-1-benzofuran-3-yl]acetamide] | 23±4 | 33±5 | 44±7 | caused cells to accumulate in late S phase
3 | 180 ± 30 | 212 | 49±2 | COc1ccc2c(NC(=O)CBr)c(C(=O)c3cc(OC)c(OC)c(OC)c3)oc2c1 [Compound 3k, 2-Bromo-N-[6-methoxy-2-(3,4,5-trimethoxybenzoyl)-1-benzofuran-3-yl]acetamide] | 6±1 | 67±8 | 27±4 | 
4 | 64 ± 20 | 115 | 54±1 | COc1ccc2c(NC(=O)CI)c(C(=O)c3cc(OC)c(OC)c(OC)c3)oc2c1 [Compound 3l, 2-Iodo-N-[6-methoxy-2-(3,4,5-trimethoxybenzoyl)-1-benzofuran-3-yl]acetamide] | 23±3 | 21±3 | 56±4 | caused an increase in the percentage of cells in S phase
